Measured values reported in ChEMBL document CHEMBL1142551, “Acylamido analogs of endocannabinoids selectively inhibit cancer cell proliferation” (Bioorg Med Chem, 2008).
Calls of active or inactive are those of the source. No cut-off for these calls is given here.

How the values were obtained:
RAW264.7 = experiment: Antiproliferative activity against mouse RAW264.7 cells at 10 uM after 48 hrs relative to control; type: functional
In short: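 RAW264.7 cells grown in RPMI with 10% FBS and passaged by scraping. Seeded in 96-well plates, treated at 10 µM 24 h after seeding, four replicates. CellTiter-Glo ATP luminescence read 48 h after treatment; results given as percent of vehicle-treated control with SD.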

[1] = Antiproliferative activity against human WI38 cells at 10 uM after 48 hrs relative to control; type: cell-based; details: wi-38, 48 h
In short: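 WI-38 embryonic lung fibroblasts grown in DMEM with 10% FBS and passaged with trypsin. Plated in 96-well format and exposed to a single 10 µM concentration, with DMSO vehicle. CellTiter-Glo luminescence read 48 h after treatment, four replicates. Values given as percent of control ± SD.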

RBL-2H3 [2] = experiment: Antiproliferative activity against rat RBL2H3 cells at 1 uM treated 1 hr before LPS-challenge assessed after 24 hrs relative to control; type: functional
In short: (§1)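 RBL-2H3 mast cells, 500 cells/well in 96-well plates, grown 24 h, medium changed and cells held 4 h. Agent added 1 h before LPS (10 ng/ml), then 24 h further incubation. Cell number by CellTiter-Glo luminescence, n = 3; values given as raw response and as percent of DMSO control.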

RBL-2H3 [3] = experiment: Antiproliferative activity against rat RBL2H3 cells at 10 uM treated 1 hr before LPS-challenge assessed after 24 hrs relative to control; type: functional; in short: as §1
RBL-2H3 [4] = experiment: Antiproliferative activity against rat RBL2H3 cells at 0.1 uM treated 1 hr before LPS-challenge assessed after 24 hrs relative to control; type: functional; in short: as §1
HTB126 [5] = experiment: Antiproliferative activity against human HTB126 cells assessed as […] at 10 uM after 72 hrs by luciferase assay; type: functional, cell-based
In short: (§2)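 HTB-126 human breast tumour cells, 2000 cells/well in 24-well plates, grown 24 h, then given vehicle or agent at 10 µM final (diluted from a DMSO stock), N = 6. Parallel plates assayed at successive times after treatment by CellTiter-Glo luciferase ATP luminescence, read 15 min after adding an equal volume of reagent; raw units reported.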

HTB126 [6] = experiment: Antiproliferative activity against human HTB126 cells assessed as […] at 10 uM after 96 hrs by luciferase assay; type: functional, cell-based; in short: as §2
HTB126 [7] = experiment: Antiproliferative activity against human HTB126 cells assessed as […] at 10 uM after 24 hrs by luciferase assay; type: functional, cell-based; in short: as §2
HeLa = experiment: Antiproliferative activity against human HeLa cells at 10 uM after 48 hrs relative to control; type: functional, cell-based
In short: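 HeLa cells grown in DMEM with 10% FBS, seeded in 96-well plates and treated 24 h after seeding. CellTiter-Glo assay run 48 h post-treatment, four replicates per concentration. Results given as mean ± SEM relative to DMSO vehicle.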

HTB126 [8] = experiment: Antiproliferative activity against human HTB126 cells assessed as […] at 10 uM after 48 hrs by luciferase assay; type: functional, cell-based; in short: as §2
HTB126 [9] = experiment: Antiproliferative activity against human HTB126 cells assessed as fluorescence units at 10 uM after 48 hrs by luciferase assay in presence of rimonabant; type: functional, cell-based
In short: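 HTB-126 tumor breast cells in 96-well plates. Rimonabant (10 µM) added 30 min before the test agent (10 µM). CellTiter-Glo luminescence read 48 h later, four replicates. Values reported as raw fluorescence units rather than percent, because there are two control treatments.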

HTB126 [10] = experiment: (§3) Antiproliferative activity against human HTB126 cells at 10 uM after 48 hrs by luciferase assay relative to control; type: functional
In short: (§4)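 HTB-126 cells, with matched normal HTB-125 from the same donor, in DMEM with 10% FBS. Cells seeded in 96-well plates and treated 24 h after seeding across a dose range, four replicates per point. CellTiter-Glo ATP luminescence read 48 h after treatment; values given as percent of vehicle (DMSO) wells.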

[11] = Antiproliferative activity against human HTB125 cells at 0.1 to 1.0 uM after 48 hrs by luciferase assay relative to control; type: cell-based; details: htb125, 48 h
In short: (§5)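 Matched breast lines from the same donor: HTB-125 (normal) and HTB-126 (tumor), seeded in 96-well plates and treated 24 h after seeding, DMSO vehicle. CellTiter-Glo ATP luminescence read 48 h after treatment. Four replicates per point over a dose series; values expressed as percent of vehicle-treated wells.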

HTB126 [12] = experiment: Antiproliferative activity against human HTB126 cells at 0.1 to 1.0 uM after 48 hrs by luciferase assay relative to control; type: functional, cell-based; in short: as §5
[13] = as §3; type: functional; details: HTB126, 48 h; in short: as §4
[14] = Antiproliferative activity against human HTB125 cells at 10 uM after 48 hrs by luciferase assay relative to control; type: cell-based; details: htb125, 48 h; in short: as §5

For `CCCCCCCC/C=C\CCCCCCCC(N)=O` [OLEAMIDE], the Activity (RAW264.7) was 134% and the Activity [1] was 94%.

Molecule `CCCCC/C=C\C/C=C\C/C=C\CCCCCCC(N)=O` has an Activity (RAW264.7) of 82% and an Activity [1] of 58%.

`CCCCC/C=C\C/C=C\C/C=C\CCCCC(N)=O` gave an Activity (RAW264.7) of 94% and an Activity [1] of 33%.

For `CCCCC/C=C\C/C=C\C/C=C\C/C=C\CCCC(=O)NCCc1ccc(O)c(O)c1` [ARACHIDONOYL DOPAMINE], the Activity (RAW264.7) was 2.33%, the Activity (RBL-2H3 [2]) was 70% and the Activity (RBL-2H3 [3]) was 14%. For the same molecule, the Activity (RBL-2H3 [4]) was 110% and the Activity [1] was 22.1%.

For `CCCCC/C=C\C/C=C\C/C=C\CCCCC(=O)NCCO`, the Activity (RAW264.7) was 87% and the Activity [1] was 54%.

With `CCCCCCC(C)(C)c1cc(O)c2c(c1)OC(C)(C)[C@@H]1CC=C(C(=O)O)C[C@@H]21` the Activity (HTB126 [5]) was “Active”, the Activity (HTB126 [6]) was “Active” and the Activity (HTB126 [7]) was “Active”. For the same molecule, the Activity (HeLa) was “Active” and the Activity (HTB126 [8]) was “Active”.

`CCCCCCCCCCCCCCCC(=O)N[C@@H](C)C(=O)O` gave an Activity (RBL-2H3 [2]) of 90%, an Activity (RBL-2H3 [3]) of 10% and an Activity (RBL-2H3 [4]) of 110%.

Work on `COc1ccc2c(c1)c(CC(=O)O)c(C)n2C(=O)c1ccc(Cl)cc1` [INDOMETHACIN] yielded an Activity (RAW264.7) of 177% and an Activity [1] of 144%.

`CCCCC/C=C\C/C=C\C/C=C\CCCCCCC(=O)NCCO` showed an Activity (RAW264.7) of 70% and an Activity [1] of 54%.

For `CCCCCCCC/C=C\CCCCCCCC(=O)NCCc1ccc(O)c(O)c1` [OLEOYL DOPAMINE], the Activity (RAW264.7) was 7.02%, the Activity (HeLa) was “Active” and the Activity [1] was 24%.

`CCCCC/C=C\C/C=C\C/C=C\C/C=C\CCCC(=O)N[C@@H](C)C(=O)O` showed an Activity (RBL-2H3 [2]) of 160%, an Activity (RBL-2H3 [3]) of 50% and an Activity (RBL-2H3 [4]) of 120%.

`CCCCC/C=C\C/C=C\CCCCCCCC(=O)NCCO` [LINOLEOYLETHANOLAMIDE] gave an Activity (RAW264.7) of 100% and an Activity [1] of 63%.

`CCCCCCCCCCCCCCCC(=O)NCCCC(=O)O` [PALMITOYL GABA] showed an Activity (RBL-2H3 [2]) of 100%, an Activity (RBL-2H3 [3]) of 100% and an Activity (RBL-2H3 [4]) of 120%.

For `CCCCCCCCCCCCCCCC(=O)NCCO` [PALMIDROL], the Activity (RAW264.7) was 66% and the Activity [1] was 130%.

`CCCCC/C=C\C/C=C\C/C=C\C/C=C\CCCC(N)=O` [ARACHIDONAMIDE] gave an Activity (RAW264.7) of 91% and an Activity [1] of 58%.

In the case of `CCCCC/C=C\C/C=C\C/C=C\C/C=C\CCCCCC(=O)NCCO`, the Activity (RAW264.7) is reported as 65% and the Activity [1] is reported as 24%.

In the case of `CCCCCCCCCCCCCCCC(=O)NCC(=O)O` [PALMITOYL GLYCINE], the Activity (RBL-2H3 [2]) is reported as 110%, the Activity (HeLa) is reported as “Active” and the Activity (RBL-2H3 [3]) is reported as 110%. It also gave an Activity (RBL-2H3 [4]) of 130%.

For `CCCCC/C=C\C/C=C\C/C=C\CCCCCCC(=O)NCCc1ccc(O)c(O)c1`, the Activity (RAW264.7) was 5.72%, the Activity (HeLa) was “Active” and the Activity [1] was 25.5%.

For `CCCCC/C=C\C/C=C\C/C=C\C/C=C\CCCCCC(N)=O`, the Activity (RAW264.7) was 91% and the Activity [1] was 61%.

In the case of `CCCCC/C=C\C/C=C\C/C=C\CCCCC(=O)NCCc1ccc(O)c(O)c1`, the Activity (RAW264.7) is reported as 6.1%, the Activity (HeLa) is reported as “Active” and the Activity [1] is reported as 38.3%.

`CCCCCCCC/C=C\CCCCCCCC(=O)NCCO` [OLEOYLETHANOLAMIDE] gave an Activity (RAW264.7) of 117% and an Activity [1] of 140%.

For `CCCCCCCCCCCCCCCC(=O)N[C@@H](Cc1ccc(O)cc1)C(=O)O`, the Activity (HTB126 [9]) was “inactive”, the Activity (HTB126 [5]) was “Active” and the Activity (HTB126 [10]) was “Active”. For the same molecule, the Activity (HTB126 [7]) was “Active”, the Activity [11] was “Non-toxic” and the Activity (HTB126 [12]) was “inactive”. For the same molecule, the Activity (HTB126 [8]) was “Active”.

`CCCCC/C=C\C/C=C\C/C=C\C/C=C\CCCC(=O)NCCO` [ANANDAMIDE] showed an Activity (RAW264.7) of 110% and an Activity [1] of 74%.

`CCCCCCCCCCCCCCCC(N)=O` [PALMITAMIDE] gave an Activity (RAW264.7) of 100% and an Activity [1] of 118%.

In the case of `CCCCC/C=C\C/C=C\C/C=C\C/C=C\CCCCCC(=O)NCCc1ccc(O)c(O)c1`, the Activity (RAW264.7) is reported as 4.32%, the Activity (HeLa) is reported as “Active” and the Activity [1] is reported as 25.7%.

In the case of `CC/C=C\C/C=C\C/C=C\CCCCCCCC(N)=O` [LINOLENAMIDE], the Activity (RAW264.7) is reported as 126% and the Activity [1] is reported as 85%.

Work on `CCCCC/C=C\C/C=C\C/C=C\C/C=C\CCCC(=O)NCC(=O)O` [ARACHIDONOYL GLYCINE] yielded an Activity (RBL-2H3 [2]) of 130%, an Activity (RBL-2H3 [3]) of 21% and an Activity (RBL-2H3 [4]) of 130%.

In the case of `CCCCCCCCCCCCCCCC(=O)NCCc1ccc(O)c(O)c1` [PALMITOYL DOPAMINE], the Activity (RAW264.7) is reported as 11.1%, the inhibition at 10 µM [13] is reported as 80% and the Activity (RBL-2H3 [2]) is reported as 50%. The Activity [14] was “Not Active”, the Activity (RBL-2H3 [3]) was 15% and the Activity (RBL-2H3 [4]) was 130%. For the same molecule, the Activity [1] was 41.6%.

With `CCCCC/C=C\C/C=C\C/C=C\C/C=C\CCCC(=O)NCCCC(=O)O` [ARACHIDONOYL GABA] the Activity (RBL-2H3 [2]) was 120%, the Activity (RBL-2H3 [3]) was 15% and the Activity (RBL-2H3 [4]) was 100%.
